# Measurements as given in ChEMBL document CHEMBL5357044, “Discovery of a dual-acting inhibitor of interleukin-1β and STATs for the treatment of inflammatory bowel disease” (RSC Med Chem, 2024).
# Active and inactive are the calls of the source. The rule behind the calls is not given here.
# Key:
# [1] = system: J774.A1; experiment: Inhibition of STAT5 expression in LPS-treated mouse J774.A1 cells assessed as reduction in STAT5 phosphorylation at 50 to 200 nM treated for 1 hr by Western blot analysis; type: cell-based; conditions: dose 50-200 nM
# In short: (§1)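 J774A.1 cells pretreated with LPS and compound, lysed in RIPA. pSTAT1, STAT1, pSTAT3, STAT3, pSTAT5 and STAT5 detected by SDS-PAGE western blot with ECL.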
# [2] = target: NACHT, LRR and PYD domains-containing protein 3 (Mus musculus) (UniProt Q8R4B8); experiment: Inhibition of NLRP3 inflammasome activation in mouse J774.A1 cells assessed as reduction in cleaved GSDMD production at 50 to 200 nM pretreated for 1 hr followed by nigericin treatment for 1 hr by Western blot analysis; type: cell-based; conditions: dose 50-200 nM, time 2.0 hrs
# Sequence of NACHT, LRR and PYD domains-containing protein 3 (Mus musculus) (Q8R4B8 whole entry, the tested form may be a part): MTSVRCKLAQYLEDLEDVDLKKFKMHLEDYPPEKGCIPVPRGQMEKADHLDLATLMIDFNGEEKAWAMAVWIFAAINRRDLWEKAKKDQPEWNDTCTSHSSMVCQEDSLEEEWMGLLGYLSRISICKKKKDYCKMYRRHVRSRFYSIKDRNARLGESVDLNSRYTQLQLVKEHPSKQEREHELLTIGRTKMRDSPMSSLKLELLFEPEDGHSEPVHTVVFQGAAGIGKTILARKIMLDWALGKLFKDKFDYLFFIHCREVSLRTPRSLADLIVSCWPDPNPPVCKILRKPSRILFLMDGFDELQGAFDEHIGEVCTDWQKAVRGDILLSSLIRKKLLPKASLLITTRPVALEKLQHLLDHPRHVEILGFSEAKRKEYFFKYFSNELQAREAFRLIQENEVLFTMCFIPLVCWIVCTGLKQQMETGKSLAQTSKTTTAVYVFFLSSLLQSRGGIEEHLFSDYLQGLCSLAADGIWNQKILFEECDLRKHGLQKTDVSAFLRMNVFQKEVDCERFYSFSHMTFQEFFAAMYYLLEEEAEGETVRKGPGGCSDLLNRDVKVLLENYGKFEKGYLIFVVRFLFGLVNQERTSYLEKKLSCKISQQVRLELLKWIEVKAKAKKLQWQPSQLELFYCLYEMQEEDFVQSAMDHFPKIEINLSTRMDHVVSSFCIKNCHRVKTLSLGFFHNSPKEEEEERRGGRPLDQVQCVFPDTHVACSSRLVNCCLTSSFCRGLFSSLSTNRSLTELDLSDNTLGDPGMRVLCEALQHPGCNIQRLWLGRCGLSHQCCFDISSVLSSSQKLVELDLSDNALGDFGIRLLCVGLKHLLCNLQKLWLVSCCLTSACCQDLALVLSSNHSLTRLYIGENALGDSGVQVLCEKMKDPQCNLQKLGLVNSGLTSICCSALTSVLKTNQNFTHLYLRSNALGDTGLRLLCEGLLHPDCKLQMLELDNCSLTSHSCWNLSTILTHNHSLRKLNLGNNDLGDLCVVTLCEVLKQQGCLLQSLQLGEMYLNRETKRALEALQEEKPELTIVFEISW
# In short: (§2)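 J774A.1 cells, LPS 1 μg mL−1 for 5 h, compound exposure, nigericin 10 μM 1 h. RIPA lysis with protease inhibitor and BCA quantitation, then SDS-PAGE/PVDF. Blocked 5% milk, primary antibodies overnight at 4 °C, HRP secondaries, ECL detection.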
# [3] = Toxicity in mouse assessed as inactive state of animal at 2 mg/kg/day, ip treated for 7 days; type: organism-based; conditions: in vivo, 168 h, time 7 day
# In short: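 Preliminary tolerability study: mice (n = 2) injected intraperitoneally at 2 mg kg−1 per day for 7 days. General state and activity observed.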
# [4] = system: Colon; experiment: Anti-colitis activity against DSS-induced ulcerative colitis mouse model assessed as decrease in infiltration of inflammatory cells in colon tissue at 0.2 to 0.6 mg/kg, ip treated every 72 hrs for 9 days by H and E staining based analysis; type: functional, organism-based; conditions: dose 0.2-0.6 mg/kg, time 9.0 day
# In short: (§3)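 Colons were taken on day 9 from 2.5% DSS-fed mice (DSS days 1–7). Dosing was i.p. 0.2 or 0.6 mg kg−1 in 50% PEG300 on days 2, 5, 8. H&E-stained sections imaged at ×20 and scored for inflammatory infiltration, goblet cell depletion and crypt loss.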
# [5] = target: NLR family CARD domain-containing protein 4 (Mus musculus) (UniProt Q3UP24); experiment: Inhibition of NLRC4 inflammasome activation in mouse BMDM cells assessed as reduction in LPS-stimulated IL-1beta level at 50 to 200 nM pretreated for 1 hr followed by FLA-ST Ultrapure treatment for 4 hrs by ELISA; type: cell-based; conditions: dose 50-200 nM, time 5.0 hrs
# Sequence of NLR family CARD domain-containing protein 4 (Mus musculus) (Q3UP24 whole entry, the tested form may be a part): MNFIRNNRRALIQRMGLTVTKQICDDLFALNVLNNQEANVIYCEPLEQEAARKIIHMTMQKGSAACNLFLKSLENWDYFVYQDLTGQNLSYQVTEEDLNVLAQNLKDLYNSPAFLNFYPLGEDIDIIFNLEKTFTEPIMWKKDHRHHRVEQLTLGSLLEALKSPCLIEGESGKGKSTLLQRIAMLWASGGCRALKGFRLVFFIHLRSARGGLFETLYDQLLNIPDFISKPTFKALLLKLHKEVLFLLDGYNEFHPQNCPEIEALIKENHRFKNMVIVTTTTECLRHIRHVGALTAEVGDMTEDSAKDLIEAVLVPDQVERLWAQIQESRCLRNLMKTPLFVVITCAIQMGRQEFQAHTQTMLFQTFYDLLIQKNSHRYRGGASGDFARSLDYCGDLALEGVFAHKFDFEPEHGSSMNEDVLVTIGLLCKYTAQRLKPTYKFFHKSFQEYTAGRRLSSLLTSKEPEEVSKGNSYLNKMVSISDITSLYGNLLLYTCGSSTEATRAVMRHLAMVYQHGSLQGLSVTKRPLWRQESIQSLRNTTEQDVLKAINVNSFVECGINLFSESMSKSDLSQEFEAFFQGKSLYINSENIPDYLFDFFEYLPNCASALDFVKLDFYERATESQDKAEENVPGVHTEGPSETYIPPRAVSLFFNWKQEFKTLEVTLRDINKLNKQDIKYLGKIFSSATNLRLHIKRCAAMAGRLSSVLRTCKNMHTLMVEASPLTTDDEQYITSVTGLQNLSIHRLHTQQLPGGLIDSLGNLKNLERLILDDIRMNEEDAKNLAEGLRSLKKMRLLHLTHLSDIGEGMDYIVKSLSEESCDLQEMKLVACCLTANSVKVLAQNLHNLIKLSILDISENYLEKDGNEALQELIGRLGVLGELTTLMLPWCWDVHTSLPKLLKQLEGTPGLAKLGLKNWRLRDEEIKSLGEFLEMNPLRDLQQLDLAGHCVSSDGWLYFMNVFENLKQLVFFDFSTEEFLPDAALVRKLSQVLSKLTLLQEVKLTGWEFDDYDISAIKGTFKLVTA
# In short: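 BMDMs (RPMI 1640, 10% FBS, Glutamax, 20 ng mL−1 M-CSF) primed with 0.5 μg mL−1 LPS for 3 h, then compound for 1 h. Stimulated 4 h with FLA-ST Ultrapure 2.5 μg mL−1 (NLRC4) or poly(dA/dT) 0.25 μg mL−1 (AIM2). IL-1β measured by ELISA.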
# [6] = system: Mus musculus; experiment: Anti-colitis activity against DSS-induced ulcerative colitis mouse model assessed as decrease in hemafecia at 0.2 to 0.6 mg/kg, ip treated every 72 hrs for 9 days; type: functional, organism-based; conditions: dose 0.2-0.6 mg/kg, time 9.0 day
# In short: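 Mice given 2.5% DSS water days 1–7, then water to day 9. Dosing: i.p. 0.2 or 0.6 mg kg−1 in 50% PEG300 on days 2, 5, 8. Body weight and fecal occult blood scored daily. Colon length measured after sacrifice on day 9. Mean ± s.e.m.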
# [7] = target: NACHT, LRR and PYD domains-containing protein 3 (Mus musculus) (UniProt Q8R4B8); experiment: Inhibition of NLRP3 inflammasome activation in mouse J774.A1 cells assessed as reduction in mature IL-1beta release at 50 to 200 nM pretreated for 1 hr followed by nigericin treatment for 1 hr by Western blot analysis; type: cell-based; conditions: dose 50-200 nM, time 2.0 hrs; in short: as §2
# [8] = target: T1, Signal transducer and activator of transcription 1 (Mus musculus) (UniProt P42225); experiment: Inhibition of STAT1 expression in LPS-treated mouse J774.A1 cells assessed as reduction in STAT1 phosphorylation at 50 to 200 nM treated for 1 hr by Western blot analysis; type: cell-based; conditions: dose 50-200 nM; in short: as §1
# T1 sequence (whole entry): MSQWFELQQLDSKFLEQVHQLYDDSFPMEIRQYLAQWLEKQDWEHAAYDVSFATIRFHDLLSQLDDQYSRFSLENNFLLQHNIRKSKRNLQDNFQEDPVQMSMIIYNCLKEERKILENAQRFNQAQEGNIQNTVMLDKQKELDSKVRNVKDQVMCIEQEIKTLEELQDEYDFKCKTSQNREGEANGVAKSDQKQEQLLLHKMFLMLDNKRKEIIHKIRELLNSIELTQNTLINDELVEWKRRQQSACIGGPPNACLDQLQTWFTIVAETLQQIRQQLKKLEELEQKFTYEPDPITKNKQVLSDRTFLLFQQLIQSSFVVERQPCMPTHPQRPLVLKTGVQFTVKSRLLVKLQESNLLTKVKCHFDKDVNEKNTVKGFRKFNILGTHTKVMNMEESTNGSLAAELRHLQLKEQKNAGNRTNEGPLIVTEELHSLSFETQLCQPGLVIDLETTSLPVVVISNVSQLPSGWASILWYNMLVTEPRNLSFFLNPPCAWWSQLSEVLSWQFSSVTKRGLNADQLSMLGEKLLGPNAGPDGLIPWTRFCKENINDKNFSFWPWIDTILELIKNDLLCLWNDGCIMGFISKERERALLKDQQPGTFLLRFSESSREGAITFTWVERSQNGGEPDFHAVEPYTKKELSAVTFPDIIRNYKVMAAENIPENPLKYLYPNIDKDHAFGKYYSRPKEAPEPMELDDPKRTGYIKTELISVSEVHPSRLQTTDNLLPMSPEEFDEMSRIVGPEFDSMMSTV
# [9] = target: NACHT, LRR and PYD domains-containing protein 3 (Mus musculus) (UniProt Q8R4B8); experiment: Inhibition of NLRP3 inflammasome activation in mouse J774.A1 cells assessed as reduction in caspase-1 p20 subunits release at 50 to 200 nM pretreated for 1 hr followed by nigericin treatment for 1 hr by Western blot analysis; type: cell-based; conditions: dose 50-200 nM, time 2.0 hrs; in short: as §2
# [10] = system: Intestine; experiment: Anti-colitis activity against DSS-induced ulcerative colitis mouse model assessed as decrease in STAT-1 level in intestinal tissue at 0.2 to 0.6 mg/kg, ip treated every 72 hrs for 9 days by Western blot analysis; type: functional, organism-based; conditions: dose 0.2-0.6 mg/kg, time 9.0 day
# In short: (§4)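 DSS model (2.5% in drinking water days 1–7, water days 8–9). Dosing was i.p. at 0.2 and 0.6 mg kg−1 in 50% PEG300 on days 2, 5, 8. Intestinal tissue taken at sacrifice on day 9. Lysed in RIPA with protease inhibitor and BCA-quantified, then run on SDS-PAGE/PVDF and probed for STAT1, STAT3, STAT5 and caspase-1. ECL detection.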
# [11] = target: Signal transducer and activator of transcription 3 (Mus musculus) (UniProt P42227); experiment: Inhibition of STAT3 expression in LPS-treated mouse J774.A1 cells at 50 to 200 nM treated for 1 hr by Western blot analysis; type: cell-based; conditions: dose 50-200 nM; in short: as §1
# Sequence of Signal transducer and activator of transcription 3 (Mus musculus) (P42227 whole entry): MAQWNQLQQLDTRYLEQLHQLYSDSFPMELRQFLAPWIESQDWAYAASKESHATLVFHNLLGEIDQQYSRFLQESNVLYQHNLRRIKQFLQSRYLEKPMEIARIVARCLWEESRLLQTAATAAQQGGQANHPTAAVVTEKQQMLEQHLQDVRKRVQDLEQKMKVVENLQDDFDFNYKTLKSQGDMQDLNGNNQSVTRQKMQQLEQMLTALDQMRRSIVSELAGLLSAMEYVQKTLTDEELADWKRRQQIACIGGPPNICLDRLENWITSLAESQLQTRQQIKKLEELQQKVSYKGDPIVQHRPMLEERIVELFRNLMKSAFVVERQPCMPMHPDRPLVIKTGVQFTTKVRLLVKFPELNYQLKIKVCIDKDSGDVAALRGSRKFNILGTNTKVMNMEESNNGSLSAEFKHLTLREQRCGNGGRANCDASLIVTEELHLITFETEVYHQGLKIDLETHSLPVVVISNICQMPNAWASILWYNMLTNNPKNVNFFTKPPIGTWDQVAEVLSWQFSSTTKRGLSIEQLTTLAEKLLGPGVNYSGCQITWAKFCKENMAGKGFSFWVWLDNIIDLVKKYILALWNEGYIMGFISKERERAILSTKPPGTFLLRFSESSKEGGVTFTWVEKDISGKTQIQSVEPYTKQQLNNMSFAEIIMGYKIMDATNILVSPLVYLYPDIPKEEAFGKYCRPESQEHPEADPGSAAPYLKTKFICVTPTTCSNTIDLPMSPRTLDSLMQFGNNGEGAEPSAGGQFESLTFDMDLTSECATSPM
# [12] = system: Colon; experiment: Anti-colitis activity against DSS-induced ulcerative colitis mouse model assessed as increase in goblet cells in colon tissue at 0.2 to 0.6 mg/kg, ip treated every 72 hrs for 9 days by H and E staining based analysis; type: functional, organism-based; conditions: dose 0.2-0.6 mg/kg, time 9.0 day; in short: as §3
# [13] = system: Intestine; experiment: Anti-colitis activity against DSS-induced ulcerative colitis mouse model assessed as decrease in STAT-5 level in intestinal tissue at 0.2 to 0.6 mg/kg, ip treated every 72 hrs for 9 days by Western blot analysis; type: functional, organism-based; conditions: dose 0.2-0.6 mg/kg, time 9.0 day; in short: as §4
smiles,measurement,setting,value
Cc1cc(/C=C/C(=O)c2ccc(C(=O)N[C@@H](Cc3ccccc3)C(=O)N[C@@H](CC(C)C)B(O)O)cc2)cc(C)c1O,inhibition,[1],Active
same,inhibition,[2],Active
same,Activity,[3],Toxic
same,Activity,[4],Active
same,inhibition,[5],inactive
same,Activity,[6],Active
same,inhibition,[7],Active
same,inhibition,[8],Active
same,inhibition,[9],Active
same,Activity,[10],Active
same,inhibition,[11],inactive
same,Activity,[12],Active
same,Activity,[13],Active
